Assay results as given in ChEMBL document CHEMBL4311956, “A Qualified Success: Discovery of a New Series of ATAD2 Bromodomain Inhibitors with a Novel Binding Mode Using High-Throughput Screening and Hit Qualification” (J Med Chem, 2019).
One block for each compound: values may come before it. Active and inactive are the calls of the source.

Key:
[1] = target: T1, ATPase family AAA domain-containing protein 2 (Homo sapiens) (UniProt Q6PL18); test: Binding affinity to 15N-labelled ATAD2 (981 to 1108 residues) (unknown origin) at 100 uM by 1H-15N HSQC NMR analysis
T1 sequence (whole entry): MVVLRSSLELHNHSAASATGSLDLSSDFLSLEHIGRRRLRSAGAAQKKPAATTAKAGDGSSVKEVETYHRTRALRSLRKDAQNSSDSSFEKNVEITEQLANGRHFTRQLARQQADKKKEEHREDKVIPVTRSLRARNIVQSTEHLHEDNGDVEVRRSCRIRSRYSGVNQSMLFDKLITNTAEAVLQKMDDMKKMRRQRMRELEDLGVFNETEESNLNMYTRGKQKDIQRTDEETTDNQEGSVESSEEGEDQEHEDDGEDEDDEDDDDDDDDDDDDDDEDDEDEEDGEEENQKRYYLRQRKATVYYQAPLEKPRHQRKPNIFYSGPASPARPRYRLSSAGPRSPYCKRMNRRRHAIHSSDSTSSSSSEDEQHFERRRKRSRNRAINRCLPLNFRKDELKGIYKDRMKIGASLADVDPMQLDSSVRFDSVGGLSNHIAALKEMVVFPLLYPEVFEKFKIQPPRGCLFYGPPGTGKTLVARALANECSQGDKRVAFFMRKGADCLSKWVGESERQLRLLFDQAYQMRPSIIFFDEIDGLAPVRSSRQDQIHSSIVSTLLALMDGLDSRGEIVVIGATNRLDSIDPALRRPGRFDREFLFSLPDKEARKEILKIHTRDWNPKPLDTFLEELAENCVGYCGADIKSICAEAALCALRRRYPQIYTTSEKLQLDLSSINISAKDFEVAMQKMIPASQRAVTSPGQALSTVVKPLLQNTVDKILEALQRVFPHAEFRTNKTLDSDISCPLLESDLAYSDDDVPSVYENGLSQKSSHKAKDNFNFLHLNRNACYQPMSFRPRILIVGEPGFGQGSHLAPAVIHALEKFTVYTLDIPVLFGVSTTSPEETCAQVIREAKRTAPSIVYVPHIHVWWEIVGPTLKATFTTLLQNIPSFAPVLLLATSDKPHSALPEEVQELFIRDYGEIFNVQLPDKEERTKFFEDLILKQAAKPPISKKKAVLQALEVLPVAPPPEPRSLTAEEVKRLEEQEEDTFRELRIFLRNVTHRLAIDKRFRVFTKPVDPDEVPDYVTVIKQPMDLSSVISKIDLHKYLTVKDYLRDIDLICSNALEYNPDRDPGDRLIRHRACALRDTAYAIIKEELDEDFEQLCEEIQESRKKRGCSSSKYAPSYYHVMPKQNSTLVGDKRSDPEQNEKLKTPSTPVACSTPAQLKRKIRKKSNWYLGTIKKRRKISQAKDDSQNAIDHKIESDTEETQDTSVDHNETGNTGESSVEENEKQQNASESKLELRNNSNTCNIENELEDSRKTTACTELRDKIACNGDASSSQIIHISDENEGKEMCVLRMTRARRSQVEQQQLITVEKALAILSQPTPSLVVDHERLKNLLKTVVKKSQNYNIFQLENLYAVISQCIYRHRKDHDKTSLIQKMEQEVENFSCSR
Summary of the method: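 15N–1H HSQC spectra of labelled ATAD2 bromodomain recorded with and without compound at 100 μM. Binding is judged from spectral changes.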

[2] = target: T1, ATPase family AAA domain-containing protein 2 (Homo sapiens); test: Displacement of SGRG-K(Ac)-GG-K(Ac)-GLG-K(Ac)-GGAKRHRKV-biotin) from His6/FLAG-tagged TEV fused ATAD2 bromodomain (981 to 1121 residues) (unknown origin) expressed in Escherichia coli BL21(DE3) cells up to 10 uM after 30 mins by TR-FRET assay
[3] = target: T2, ATPase family AAA domain-containing protein 2 (Homo sapiens, UniProt Q6PL18); test: Displacement of biotinylated H4 peptide from His6/FLAG-tagged TEV fused ATAD2 bromodomain (950 to 1148 residues) (unknown origin) expressed in Escherichia coli BL21(DE3) cells after 30 mins by TR-FRET assay
T2 sequence (Q6PL18 whole entry): T1 sequence (whole entry)
Summary of the method: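 TR-FRET acetylated-peptide displacement assay using 6H-Flag-tev ATAD2(950–1148). Used for the HTS: single-concentration primary screen with digital plate-pattern correction, then replated duplicate retest and dose–response. A curve-fit cutoff of IC50 > 30 μM applies.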

[4] = target: Bromodomain-containing protein 4 (Homo sapiens, UniProt O60885, Y97A); test: Displacement of Alexa Fluor 647 labelled ligand from His6-tagged BRD4 BD2 (1 to 477 residues)/BD1 Y97A mutant (unknown origin) after 30 mins by TR-FRET assay
Summary of the method: (§1)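 BET selectivity by TR-FRET fluoroligand displacement. Uses tandem BET bromodomain constructs carrying a mutation in the non-assayed bromodomain.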

[5] = target: T2, ATPase family AAA domain-containing protein 2; test: Displacement of Alexa Fluor 488 labelled ligand from ATAD2 bromodomain (981 to 1121 residues) (unknown origin) expressed in Escherichia coli BL21(DE3) cells after 30 mins by TR-FRET assay
[6] = target: Bromodomain-containing protein 4 (Homo sapiens, UniProt O60885, Y390A); test: Displacement of Alexa Fluor 647 labelled ligand from His6-tagged BRD4 BD1 (1 to 477 residues)/BD2 Y390A mutant (unknown origin) after 30 mins by TR-FRET assay; summary of the method: as §1
[7] = target: T2, ATPase family AAA domain-containing protein 2; test: Binding affinity to human partial length ATAD2A (Q981 to R1108 residues) expressed in Escherichia coli BL21(DE3) cells after 1 hr by competitive binding assay

Activity [1]: inactive
Activity [2]: inactive
IC50 [3]: 0.03 µM
SMILES: CN1CCN(c2nc(C(=O)c3ccccc3)c3cnn(C)c3n2)CC1

IC50 [4]: 31.6 µM
IC50 [5]: 0.631 µM
IC50 [6]: > 50.1 µM
SMILES: CC1CCCN(S(=O)(=O)c2cc(NC(=O)CN3C(=O)CNC3=O)ccc2Br)C1 (configuration not stated)

Kd [7]: 44 µM
SMILES: CCOC(=O)Nc1cc(-c2ccc(C)c(NS(C)(=O)=O)c2)nn2c(C)nnc12
